ChEMBL document CHEMBL1153864, “Phase transfer catalyzed synthesis of bis-quinolines: antileishmanial activity in experimental visceral leishmaniasis and in vitro antibacterial evaluation” (Eur J Med Chem, 2009)
Converted amounts (≈) assume the structure as drawn.

Tests used:
Leishmania donovani [1] = test: Antileishmanial activity against Leishmania donovani MHOM/IN/1983/AG83 promastigotes after 4 hrs by MTT assay; format: functional, organism-based; conditions: MHOM/IN/1983/AG83, 4 h
Outline: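 AG83 promastigotes kept at 22 °C in M199 + 10% FBS. Log-phase cells (2×10^6/ml) exposed 2 h at 22 °C to 1, 3, 5, 7, 10, 15 compound; DMSO at 0.1% final. Cells washed with PBS, incubated 4 h at 22 °C with MTT (2 mg/ml). Formazan dissolved in DMSO and read at 570 nm; % lysis computed, IC50 by linear regression.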

Leishmania donovani [2] = test: Antileishmanial activity against Leishmania donovani MHOM/IN/1983/AG83 amastigotes by Giemsa staining; format: functional, organism-based
Outline: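 Peritoneal macrophages from thioglycolate-elicited exudate (~2×10^6/ml), adhered overnight on coverslips in RPMI-1640 + 10% FBS at 37 °C, 5% CO2. Infected 6 h with stationary-phase AG83 promastigotes (2×10^7/ml), washed, then exposed 24 h to 0.5, 1, 3, 5, 10 compound. Methanol-fixed, Giemsa-stained; amastigotes per 200 macrophages counted against untreated controls.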

[3] = Toxicity against golden Syrian hamster peritoneal macrophages; format: cell-based, Mesocricetus auratus; conditions: macrophage
Leishmania donovani [4] = test: Antileishmanial activity against Leishmania donovani MHOM/IN/1983/AG83 promastigotes infected ip dosed BALB/c mouse assessed as reduction in spleen parasite burden administered two times per week for 4 weeks relative to control; format: functional; parameters: scale not given: the % may be the effect or the level left
Outline: (§1)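 BALB/c mice (4-6 weeks) were infected iv with 2 × 10^7 freshly transformed promastigotes. One month later, groups were dosed ip in 0.2% Tween 80 in PBS (0.02 M), twice weekly for one month (8 doses); controls got vehicle only. Mice were killed one month post-treatment and spleen and liver were weighed. Parasite load came from Giemsa impression smears as organ weight (mg) × amastigotes per cell nucleus × 2 × 10^5. Values are mean ± S.E. of 5 mice; unpaired t-test.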

Leishmania donovani [5] = test: Antileishmanial activity against Leishmania donovani MHOM/IN/1983/AG83 promastigotes infected ip dosed BALB/c mouse assessed as reduction in liver parasite burden administered two times per week for 4 weeks relative to control; format: functional; parameters: scale not given: the % may be the effect or the level left; outline: as §1
Leishmania donovani [6] = test: Antileishmanial activity against Leishmania donovani MHOM/IN/1983/AG83 promastigotes infected BALB/c mouse assessed as liver weight at 12.5 mg/kg, ip administered two times per week for 4 weeks; format: functional; conditions: route intraperitoneal; outline: as §1
Leishmania donovani [7] = test: Antileishmanial activity against Leishmania donovani MHOM/IN/1983/AG83 promastigotes infected BALB/c mouse assessed as spleen weight at 12.5 mg/kg, ip administered two times per week for 4 weeks; format: functional; conditions: route intraperitoneal; outline: as §1

| SMILES | IC50 (Leishmania donovani [1]) | IC50 (Leishmania donovani [2]) | Activity [3] | Activity (Leishmania donovani [4]) | Activity (Leishmania donovani [5]) | Activity (Leishmania donovani [6]) | Activity (Leishmania donovani [7]) |
| --- | --- | --- | --- | --- | --- | --- | --- |
| Cc1ccc2cccc(OCCCOc3cccc4ccc(C)nc34)c2n1 | 13.5 µg/mL (≈ 37.7 µM) | 10 µg/mL (≈ 27.9 µM) | > 200 µg/mL |  |  |  |  |
| Cc1ccc2cccc(OCCCCOc3cccc4ccc(C)nc34)c2n1 | 3.2 µg/mL (≈ 8.59 µM) | 2.7 µg/mL (≈ 7.25 µM) | > 90 µg/mL | 73.5% | 78% | 1125 mg | 190 mg |
| N=C(N)c1ccc(OCCCCCOc2ccc(C(=N)N)cc2)cc1 [PENTAMIDINE] | 2.1 µg/mL (≈ 6.17 µM) | 2.8 µg/mL (≈ 8.22 µM) | > 90 µg/mL |  |  |  |  |
| C[C@@H]1[C@H](O)[C@@H](C)/C=C/C=C/C=C/C=C/C=C/C=C/C=C/[C@H](O[C@@H]2O[C@H](C)[C@@H](O)[C@H](N)[C@@H]2O)C[C@@H]2O[C@](O)(C[C@@H](O)C[C@@H](O)[C@H](O)CC[C@@H](O)C[C@@H](O)CC(=O)O[C@H]1C)C[C@H](O)[C@H]2C(=O)O [AMPHOTERICIN B] | 0.16 µg/mL (≈ 0.173 µM) | 0.1 µg/mL (≈ 0.108 µM) | > 4 µg/mL |  |  |  |  |
| Cc1ccc2cccc(OCOc3cccc4ccc(C)nc34)c2n1 | 3.4 µg/mL (≈ 10.3 µM) | 2.9 µg/mL (≈ 8.78 µM) | > 100 µg/mL |  |  | 1205 mg | 232 mg |
| c1cnc2c(OCOc3cccc4cccnc34)cccc2c1 | 2.4 µg/mL (≈ 7.94 µM) | 2.3 µg/mL (≈ 7.61 µM) | > 85 µg/mL | 89% | 92% | 980 mg | 110 mg |
| Cc1ccc2cccc(OCCCCCOc3cccc4ccc(C)nc34)c2n1 | 2.8 µg/mL (≈ 7.24 µM) | 2.4 µg/mL (≈ 6.21 µM) | > 85 µg/mL | 82% | 88.5% | 1020 mg | 135 mg |
| O=c1ccc2cccc3c2n1CCO3 [OXAZINOQUINOLONE] | 16.5 µg/mL (≈ 88.1 µM) | 14 µg/mL (≈ 74.8 µM) | > 220 µg/mL |  |  |  |  |
